Measurements taken from ChEMBL document CHEMBL4411261, “Down-Regulation of the Androgen Receptor by G-Quadruplex Ligands Sensitizes Castration-Resistant Prostate Cancer Cells to Enzalutamide” (J Med Chem, 2018).
Activity calls are given as the source filed them. The calls are words filed in the database; no cut-off is given here.

How the values were obtained:
[1] = Stabilization of 5'-FAM/3'-TAMRA labelled CTATAGCGCGCTATAG dsDNA (unknown origin) assessed as change in melting temperature t1/2 at 1 uM after 16 hrs in presence of 100 mM K+ by FRET assay
Summary of the method: (§1)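 FRET melting: FAM/TAMRA dual-labelled oligos (0.25 μM) folded in 10 mM lithium cacodylate pH 7.4 with 100 mM KCl (95 °C 5 min, cooled 4 h); ligand added at 1 μM final, 16 h room temperature. FAM emission followed 30−95 °C at 1 °C/min; curves normalized 0 to 1, T1/2 at 0.5 fraction.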

CWR22R = test: Cytotoxicity against human 22Rv1 cells expressing full length androgen receptor H875Y point mutant assessed as reduction in cell viability after 48 hrs by MTS assay; assay type: functional, cell-based; conditions: 22Rv1, 48 h
Summary of the method: (§2)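 Cells kept in RPMI-1640 with 10% fetal calf serum, 37 °C, 5% CO2. Seeded, after 24 h treated with 0.0001, 0.001, 0.01, 0.1, 1 and 10 μM compound (DMSO stocks freshly diluted in medium) for 48 h. MTS added 4 h, absorbance 490 nm; IC50 from curves of % viability inhibition versus DMSO-treated cells against log concentration.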

Quadruplex DNA [2] = test: Stabilization of 5'-FAM/3'-TAMRA labelled AR1 G-quadruplex oligonucleotide (unknown origin) assessed as change in melting temperature t1/2 at 1 uM after 16 hrs in presence of 100 mM K+ by FRET assay; assay type: nucleic-acid assay; summary of the method: as §1
LNCaP = test: Cytotoxicity against human LNCAP cells expressing androgen receptor T877A point mutant assessed as reduction in cell viability after 48 hrs by MTS assay; assay type: functional, cell-based; summary of the method: as §2
PC-3 = test: Cytotoxicity against human PC3 cells assessed as reduction in cell viability after 48 hrs by MTS assay; assay type: functional, cell-based; conditions: PC-3, 48 h; summary of the method: as §2
Quadruplex DNA [3] = test: Stabilization of 5'-FAM/3'-TAMRA labelled AR3 G-quadruplex oligonucleotide (unknown origin) assessed as change in melting temperature t1/2 at 1 uM after 16 hrs in presence of 100 mM K+ by FRET assay; assay type: nucleic-acid assay; summary of the method: as §1
Quadruplex DNA [4] = test: Binding affinity to 5'-Biotinylated-AR1 G-quadruplex oligonucleotide (unknown origin) by SPR analysis relative to control; assay type: nucleic-acid assay
PNT1A = test: Cytotoxicity against human PNT1A cells assessed as reduction in cell viability after 48 hrs by MTS assay; assay type: cell-based; summary of the method: as §2
DU-145 = test: Cytotoxicity against human DU145 cells assessed as reduction in cell viability after 48 hrs by MTS assay; assay type: functional, cell-based; conditions: DU-145, 48 h; summary of the method: as §2
Quadruplex DNA [5] = test: Binding affinity to 5'-Biotinylated-AR1 G-quadruplex oligonucleotide (unknown origin) by SPR analysis; assay type: nucleic-acid assay
Summary of the method: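 SPR on streptavidin chip; 5′-biotinylated oligo folded by heating 95 °C 5 min in 10 mM lithium cacodylate, 150 mM KCl, then immobilized at 30 nM to about 600 RU; empty reference cell. Compound 0.7−400 nM in HEPES-KCl (pH 7.4, 0.15 M KCl, 3 mM EDTA) at 40 °C, 40 μL/min, 260 s contact, 600 s dissociation; glycine pH 2.0 regeneration; steady-state affinity fit; at least two independent runs.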

Quadruplex DNA [6] = test: Stabilization of AR G-quadruplex oligonucleotide in human 22Rv1 cells assessed as reduction in AR-VS protein level at IC50 after 48 hrs by Western immunoblot assay; assay type: cell-based
Quadruplex DNA [7] = test: Stabilization of AR G-quadruplex oligonucleotide in human 22Rv1 cells assessed as reduction in AR-FL protein level at IC50 after 48 hrs by Western immunoblot assay; assay type: cell-based
Quadruplex DNA [8] = test: Stabilization of AR G-quadruplex oligonucleotide in human 22Rv1 cells assessed as reduction in basal AR mRNA expression at IC50 after 6 to 72 hrs by RT-PCR analysis; assay type: cell-based
Summary of the method: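 Transcripts quantified by TaqMan real-time PCR with RNaseP as normalizer; relative quantity versus untreated cells by the 2−ΔΔCt method. Panel genes measured with a 92-gene cancer-mechanism TaqMan array.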

Quadruplex DNA [9] = test: Stabilization of AR G-quadruplex oligonucleotide in human LNCAP cells assessed as reduction in basal AR mRNA expression at IC50 after 6 to 72 hrs by RT-PCR analysis; assay type: cell-based
Summary of the method: (§3)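 Cells grown in RPMI-1640 with 10% fetal calf serum, 37 °C, 5% CO2, treated at an equitoxic concentration. Transcripts quantified by TaqMan real-time RT-PCR, normalized to RNaseP, expressed as relative quantity versus untreated cells (calibrator) by the 2−ΔΔCt method.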

Quadruplex DNA [10] = test: Stabilization of AR G-quadruplex oligonucleotide in human LNCAP cells assessed as reduction in AR mRNA expression at IC50 by RT-PCR analysis; assay type: cell-based; conditions: TDE = time-dependent effect; summary of the method: as §3
Quadruplex DNA [11] = test: Stabilization of AR G-quadruplex oligonucleotide in human 22Rv1 cells assessed as reduction in AR mRNA expression at IC50 by RT-PCR analysis; assay type: cell-based; conditions: TDE = time-dependent effect
Quadruplex DNA [12] = test: Stabilization of AR G-quadruplex oligonucleotide in human 22Rv1 cells assessed as reduction in AR-FL protein level by immunoblotting assay; assay type: cell-based
Quadruplex DNA [13] = test: Stabilization of AR G-quadruplex oligonucleotide in human 22Rv1 cells assessed as reduction in AR-Vs protein level by immunoblotting assay; assay type: cell-based
Quadruplex DNA [14] = test: Stabilization of AR G-quadruplex oligonucleotide in human LNCAP cells assessed as reduction in PSA protein level by immunoblotting assay; assay type: cell-based
Summary of the method: (§4)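 Lysate proteins immunoblotted. Vinculin or β-actin used as loading control, peroxidase-linked secondary antibodies, ECL chemiluminescent detection, autoradiography, densitometric scan. Untreated cells received DMSO.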

Quadruplex DNA [15] = test: Stabilization of AR G-quadruplex oligonucleotide in human LNCAP cells assessed as reduction in AR-FL protein level by immunoblotting assay; assay type: cell-based; summary of the method: as §4

SMILES | ΔTm [1] [°C] | ΔTm (Quadruplex DNA [2]) [°C] | ΔTm (Quadruplex DNA [3]) [°C] | RBA (Quadruplex DNA [4]) [%] | Kd (Quadruplex DNA [5]) [nM] | IC50 (CWR22R) [nM] | IC50 (LNCaP) [nM] | IC50 (PC-3) [nM] | IC50 (PNT1A) [nM] | IC50 (DU-145) [nM] | Activity (Quadruplex DNA [6]) | Activity (Quadruplex DNA [7]) | Activity (Quadruplex DNA [8]) | Activity (Quadruplex DNA [9]) | Activity (Quadruplex DNA [10]) | Activity (Quadruplex DNA [11]) | Activity (Quadruplex DNA [12]) | Activity (Quadruplex DNA [13]) | Activity (Quadruplex DNA [14]) | Activity (Quadruplex DNA [15])
CN(C)CCN1C(=O)c2ccc3c4c(c(NCC(=O)Nc5ccc(O)c(CO)c5)cc(c24)C1=O)C(=O)N(CCN(C)C)C3=O | < 0.1 | 4.5 | 9.3 | 41 | 43.9 | 3690 | 3040 | > 10000 | 1440 | > 10000 | – | – | – | – | – | – | – | – | – | –
CN(C)CCCN1C(=O)c2ccc3c4c(c(NCCCCNc5cc6c7c(ccc8c7c5C(=O)N(CCCN(C)C)C8=O)C(=O)N(CCCN(C)C)C6=O)cc(c24)C1=O)C(=O)N(CCCN(C)C)C3=O | 1.9 | 11.3 | 19.7 | 19 | 92.5 | > 10000 | 1930 | 10100 | 2480 | 3390 | – | – | – | – | – | – | – | – | – | –
CN1CCN(c2cc3c4c(c(NCCO)cc5c4c2C(=O)N(CCO)C5=O)C(=O)N(CCO)C3=O)CC1 | < 0.1 | 0.1 | 0.4 | – | – | 7670 | > 10000 | > 10000 | 7070 | > 10000 | – | – | inactive | inactive | Tde | Tde | inactive | inactive | inactive | inactive
CN(C)CCCN1C(=O)c2ccc3c4c(c(NCCCCCCCNc5cc6c7c(ccc8c7c5C(=O)N(CCCN(C)C)C8=O)C(=O)N(CCCN(C)C)C6=O)cc(c24)C1=O)C(=O)N(CCCN(C)C)C3=O | 1 | 8.3 | 17 | 10 | 182 | 3450 | 6560 | > 10000 | 1890 | 2190 | – | – | – | – | – | – | – | – | – | –

Continued, in another order:

ΔTm [1] [°C] | ΔTm (Quadruplex DNA [2]) [°C] | ΔTm (Quadruplex DNA [3]) [°C] | RBA (Quadruplex DNA [4]) [%] | Kd (Quadruplex DNA [5]) [nM] | SMILES | IC50 (CWR22R) [nM] | IC50 (LNCaP) [nM] | IC50 (PC-3) [nM] | IC50 (PNT1A) [nM] | IC50 (DU-145) [nM] | Activity (Quadruplex DNA [6]) | Activity (Quadruplex DNA [7]) | Activity (Quadruplex DNA [8]) | Activity (Quadruplex DNA [9]) | Activity (Quadruplex DNA [10]) | Activity (Quadruplex DNA [11]) | Activity (Quadruplex DNA [12]) | Activity (Quadruplex DNA [13]) | Activity (Quadruplex DNA [14]) | Activity (Quadruplex DNA [15])
< 0.1 | 7.2 | 10 | 52 | 34.2 | CN(C)CCN1C(=O)c2ccc3c4c(c(NCCc5ccc(O)c(CN(C)C)c5)cc(c24)C1=O)C(=O)N(CCN(C)C)C3=O | 100 | 390 | 320 | 350 | 300 | Active | Active | – | – | – | – | – | – | – | –
< 0.1 | 5.6 | 9 | 84 | 21.4 | CN(C)CCN1C(=O)c2ccc3c4c(c(C#Cc5ccc(CN(C)C)c(O)c5)cc(c24)C1=O)C(=O)N(CCN(C)C)C3=O | 970 | 590 | 340 | 130 | 550 | – | – | – | – | – | – | – | – | – | –
5.1 | 11 | 13 | 43 | 41.2 | CN(C)CCCNc1cc2c3c(ccc4c3c1C(=O)N(CCCN(C)C)C4=O)C(=O)N(CCCN(C)C)C2=O | 2430 | 3400 | 6320 | 590 | 3880 | – | – | – | – | – | – | – | – | – | –
< 0.1 | 3.6 | 6 | 47 | 38.3 | CN(C)CCCN1C(=O)c2ccc3c4c(c5[nH]c(=O)c(=O)[nH]c5c(c24)C1=O)C(=O)N(CCCN(C)C)C3=O | > 10000 | 10300 | > 10000 | 1370 | > 10000 | – | – | – | – | – | – | – | – | – | –
